Source: PubChem BioAssay (several laboratories)
Rows were chosen to be rich in hits. Some 1.9% of all compounds tested hit in one or more screens of this group.
DNA FID counter-1 – fluorescent intercalator displacement, NS3 helicase counter-screen; actives 0.17% (n = 290,000); inhibition, % at 7.9 µM; DNA fluorescent intercalator displacement, fluorescence;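 note: 0% = vehicle and 100% = reference compound; higher means more ethidium bromide displaced from hairpin DNA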
PP1 counter – PP1-alpha (human) inhibition in PP5 counter-screen; AID 2235; actives 0.9% (n = 320,000); purified PP1alpha, OMFP fluorescence; P62136; inhibition, % at 6.7 µM;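 active = inhibition above the mean inhibition of all tested compounds plus 3 SD, computed separately for each screening campaign, cut at about 15% in these data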
Target sequence (P62136 whole entry, looked up): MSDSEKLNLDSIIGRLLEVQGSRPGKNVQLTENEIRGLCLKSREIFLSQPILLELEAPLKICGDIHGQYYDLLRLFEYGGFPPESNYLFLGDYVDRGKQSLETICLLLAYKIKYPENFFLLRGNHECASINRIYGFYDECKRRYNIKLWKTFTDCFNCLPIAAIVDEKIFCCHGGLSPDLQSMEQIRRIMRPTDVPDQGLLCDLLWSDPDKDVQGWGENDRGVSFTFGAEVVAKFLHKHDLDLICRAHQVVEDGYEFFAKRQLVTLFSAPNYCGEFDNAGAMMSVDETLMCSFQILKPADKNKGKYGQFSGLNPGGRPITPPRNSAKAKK
PP5 primary – PP5 (human) phosphatase inhibition. P53041. purified PP5c, OMFP substrate fluorescence. inhibition, % at 6.7 µM. actives 0.18% (n = 320,000);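 active = inhibition above the campaign's mean inhibition across all tested compounds plus 3 SD, cut at about 9.5% in these data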;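 note: 0% = DMSO only and 100% = 100 µM cantharidin control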
HIF act – HIF pathway transcriptional activation; actives 0.32% (n = 300,000); activation, % at 7.5 µM (by protocol); U2OS HRE-luciferase reporter, luminescence; normalized: DMSO 0%, desferrioxamine 100%;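 active = mean activation of at least 10% of the iron chelator positive control signal, with at least half of replicates also reaching 10%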
NS3 helicase inh – HCV NS3 helicase inhibition. AID 1800. inhibition, % at 10.9 µM. NS3 helicase DNA unwinding, Cy5 molecular beacon fluorescence. actives 0.56% (n = 290,000);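 active = inhibition above the mean of all tested compounds plus 3 SD, set per campaign, cut at about 35% in these data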;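 note: 0% = DMSO wells and 100% = thioflavine S control wells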
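assay system = NS3 helicase fragment of HCV | buffer or medium = MOPS pH 6.5, MgCl2, DTT, Tween20, BSA | timing = 60 min unwinding reaction at 25 °C after ATP addition | signal = Cy5 beacon fluorescence read at start and 1 h | read-out basis = % inhibition of unwinding | control set = low DMSO, high thioflavine S at 110 µM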
NS3 hel confirm – confirmation of Hepatitis C virus NS3 helicase inhibitors; shares compounds with NS3 helicase inh; NS3 helicase DNA unwinding, Cy5 molecular beacon fluorescence; inhibition, % at 10.9 µM; actives 31% (n = 1,600); AID 1943;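 active = inhibition above the mean of all tested compounds plus 3 SD, cutoff set per campaign, cut at about 36% in these data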
DNA FID counter-2 – intercalator displacement, NS3 helicase counter-screen; DNA fluorescent intercalator displacement, fluorescence; shares compounds with NS3 helicase inh; AID 1945; inhibition, % at 7.9 µM; actives 4% (n = 1,600);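 note: 0% = vehicle and 100% = reference compound; higher means more displacement of ethidium bromide from the DNA hairpin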
FID counter DR – counter-screen for HCV NS3 helicase inhibitors: DNA intercalator displacement dose response | fluorescent intercalator displacement from DNA, fluorescence | AID 2172 | IC50, µM | shares compounds with NS3 helicase inh | 120 tested, under 10 active; call rule not given here
Numbers without * were called inactive; . = not tested or not shown. Cut-off read from the data, not from the text of the source, unless noted: active = inhibition above about 37%; inactive = the rest.

SMILES	DNA FID counter-1	PP1 counter	PP5 primary	HIF act	NS3 helicase inh	NS3 hel confirm	DNA FID counter-2	others
O=C(CCN1C(=O)/C(=C/c2ccco2)SC1=S)Nc1ccc(C(=O)O)c(O)c1	14	2	3	0	12	.	.
O=C(O)c1ccc(N/N=C/c2ccc(-c3ccc(Cl)cc3Cl)o2)cc1	-15	13	-2	1	36*	53*	17
COc1cccc(C(C(=O)NC(C)(C)C)N(Cc2ccc(F)cc2)C(=O)CCC(=O)Nc2cc(C)on2)c1OC (stereo not given)	-55	3	1	0	10	.	.
COc1cccc(SCc2noc(C(=O)NCCC(C)C)c2C(=O)NCCC(C)C)c1	.	-3	3	0	.	.	.
COC(=O)CCC(=O)OC1(C)C(=O)C2=CN(CCCOC(C)C)C(c3ccc(OC)cc3)=CC2=C(Br)C1=O (stereo not given)	.	13	-1	0	.	.	.
CC1CCc2c(sc(NC(=O)CSc3nnc(-c4ccccc4)o3)c2C#N)C1 (stereo not given)	-11	1	-1	1	47*	1	6
Cc1ccc(NC(=O)c2cc(NC(=O)c3ccccc3C(=O)O)ccc2N2CCCCC2)cc1	-17	3	1	-1	46*	75*	-6
CCCC(C(=O)NC1CCCC1)N(CC1CCCO1)C(=O)CNS(=O)(=O)c1ccccc1 (stereo not given)	-32	-2	1	0	-7	.	.
COc1ccc(O)c(C(=O)c2cc(C(=O)NCCc3ccccc3)c(=O)n(CCc3ccccc3)c2)c1	-9	8	2	-1	9	.	.
FC(F)Oc1ccc(NC(=S)NC2CCCCCCC2)cc1	-14	1	5	1	14	.	.
O=S(=O)(NCCCCNS(=O)(=O)c1c(F)cccc1F)c1ccc2c(c1)OCCO2	.	1	1	.	.	.	.
CCc1nnc(NS(=O)(=O)c2ccc(N/C=C\C(=O)c3cccc4ccccc34)cc2)s1	-23	8	0	0	55*	33	14
COCCn1c(=S)[nH]c2sc3c(c2c1=O)CCCC3	-19	-4	-5	0	52*	-9	-6
CC(=O)c1sc2ccccc2c1OC(=O)c1ccco1	-5	-1	3	2	45*	4	4
O=C(CN1CCN(c2ccc(O)cc2)CC1)NC(=O)NCc1ccco1	-8	-4	0	0	10	.	.
Cc1cc(N2C(=O)C(O)=C(C(=O)c3ccco3)C2c2cccnc2)no1 (stereo not given)	1	2	1	-41	-2	.	.
CC(C)Nc1nc(Oc2ccc(=O)n(-c3ccccc3)n2)nc(N(C)C)n1	-37	-6	1	0	36*	-3	-20
CCOc1ccc(C(=O)N2CCN(c3cnn(-c4ccccc4)c(=O)c3Cl)CC2)cc1	-5	2	-2	0	40*	-4	-53
N=C1/C(=C/c2ccc(OCc3ccccc3F)cc2)C(=O)N=C2SC(CC(=O)N3CCOCC3)=NN12	-33	-2	0	2	46*	42*	-6
Cc1nn(-c2ccccc2)c(OC(=O)c2cccs2)c1S(=O)(=O)c1ccc([N+](=O)[O-])cc1	-3	2	-1	0	1	.	.
CC1C(=O)N2CCCc3cc(NC(=O)C(=O)NCc4cccnc4)cc1c32 (stereo not given)	.	0	1	5	.	.	.
O=C(N/N=C/c1ccncc1)c1ccc(COc2cccc3cccnc23)cc1	-30	4	-1	0	8	.	.
CC1(C)CC(=O)C2=C(C1)OC1=C(C(=O)CC(C)(C)C1)C2c1cc([N+](=O)[O-])cc([N+](=O)[O-])c1O	-17	5	3	0	43*	78*	-18
COc1ccc(/C=C2\N=C(C)OC2=O)cc1OC	-11	-1	0	1	38*	-13	18
CCC1(C)N=C(N)Nc2nc3cc(C)c(C)cc3n21 (stereo not given)	2	-2	2	-15	-1	.	.
SMILES	DNA FID counter-1	PP1 counter	PP5 primary	HIF act	NS3 helicase inh	NS3 hel confirm	DNA FID counter-2	others
CN(C)c1ccc(N2CN=C3SCC(=O)N3C2)cc1	7	2	0	0	59*	-6	27
COc1cc(C(=O)Nc2sc3c(c2C(=O)O)CCC(C)C3)cc(OC)c1OC (stereo not given)	-14	-1	2	-21	18	.	.
CC(C)CC(=O)C1=C(O)C(=O)N(Cc2ccccc2)C1c1ccccc1 (stereo not given)	-22	0	-3	-1	36*	-26	-12
Cc1ccc(OCC(=O)Nc2nnc(S(=O)(=O)N3CCC(C)CC3)s2)cc1	-34	6	1	0	36*	-16	-6
COc1ccc(CCNC(=O)C(=O)NCC2OCCN2S(=O)(=O)c2ccccc2)cc1 (stereo not given)	-27	2	1	0	37*	-12	-47
CC1CCCC(NC(=O)CCS(=O)(=O)c2ccc3c(c2)NC(=O)CS3)C1C (stereo not given)	-38	-1	1	0	-3	.	.
COc1cc(CNCCc2ccc(S(N)(=O)=O)cc2)ccc1OCc1ccc(Cl)cc1	20	7	1	1	-83	.	.
CCOC(=O)/C(C#N)=N\Nc1cc(Cl)ccc1OC	2	-5	1	0	2	.	.
Cc1cc(C)cc(OCC(=O)OCC(=O)N(CC(C)C)c2c(N)n(Cc3ccccc3)c(=O)[nH]c2=O)c1	.	-2	4	0	.	.	.
CC(C)N1C(=O)CC(Nc2ccc(N3CCOCC3)cc2)C1=O (stereo not given)	-17	-3	2	2	39*	-2	-5
NS(=O)(=O)c1ccc(N=Nc2ccc(=O)[nH]c2O)cc1	1	9	-3	-32	32	-17	13
COc1ccc(OC)c(CCNC(=O)C(C)n2nc(C)c3c(C)n(-c4ccc(C)cc4)nc3c2=O)c1 (stereo not given)	-48	3	2	0	-3	.	.
CCc1ccc(C2CC(=O)N3CN(c4ccccc4)CSC3=C2C#N)cc1 (stereo not given)	-40	5	0	1	44*	34	-13
O=C1CC(NCc2ccc3c(c2)OCO3)C(=O)N1CCc1ccccc1 (stereo not given)	27	-2	3	0	54*	-13	-18
COc1ccc(CN(C)C(=O)Cc2ccc(S(=O)(=O)N3CCOCC3)s2)cc1OC	.	-2	-1	.	.	.	.
CCOC(=O)c1oc2ccccc2c1COC(=O)CNC(=O)c1ccc(C)cc1	.	-3	4	0	.	.	.
COC(=O)c1c(NC(=O)CSc2nc3ccccc3c(=O)n2-c2ccccc2)sc(C)c1C	-20	-3	-1	0	48*	10	-20
Cc1cc(C)cc(OCC(=O)OCC(=O)c2ccc3c(c2)NC(=O)CO3)c1	-7	0	4	1	0	.	.
COCCn1c(=S)[nH]c2ccc(N(C)C)cc2c1=O	-2	-2	2	0	39*	-9	6
CCOC(=O)c1c(N)sc2c1CCC(C)C2 (stereo not given)	-3	1	5	0	43*	-15	-16
CCc1cc2cc3c(cc2nc1SCC(=O)Nc1c[nH]c(=O)[nH]c1=O)OCO3	-16	1	-1	0	41*	-3	2
